# Data published in ChEMBL document CHEMBL2146466, “Evaluation of dimerization-inhibitory activities of cyclic peptides containing a β-hairpin loop sequence of the EGF receptor” (2012).
# Activity calls are given as the source filed them. The calls are words filed in the database; no cut-off is given here. Where a SMILES comes first, the peptide text is derived from it.
# Legend:
# [1] = molecular target: Epidermal growth factor receptor (Homo sapiens) (UniProt P00533); assay: Inhibition of human recombinant EGF receptor autophosphorylation expressed in A431 cells at 1 nM after 5 mins by immunoblotting analysis; type: cell-based; conditions: A-431
# Outline: (§1)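 A431 cells were seeded at 1×10^4/well, grown 4 days, then starved 24 h in serum-free medium with 1 mg/mL BSA. Cells were given peptide or PBS for 1 h at 37 °C, then 100 ng/mL human EGF for 5 min. Lysates in NP-40 buffer were diluted to 500 µg/mL protein and run on SDS-PAGE. Blots were probed with anti-EGFR pY1068, then stripped and re-probed for total EGFR. Mean of two independent experiments in duplicate.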
# [2] = molecular target: Epidermal growth factor receptor (Homo sapiens) (UniProt P00533); assay: Human recombinant EGF receptor dimer amount expressed in A431 cells at 10 uM after 10 mins by immunoblotting analysis relative to control; conditions: A-431
# [3] = tested on: A-431; assay: Antiproliferative activity against human A431 cells at 10 uM after 3 days by WST-8 assay; type: functional; conditions: A-431, 72 h
# Outline: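 A431 cells in DMEM with 10% FBS were seeded at 5×10^3 cells/well and grown 24 h at 37 °C, 5% CO₂. Peptide at 10 µM, or distilled water as the 100% growth control, was added and cells were re-incubated 24 h for three consecutive days. WST-8 was then added for 90 min and absorbance read at 450 nm (reference 655 nm). Six replicate wells, three independent repeats; mean ± SD.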
# [4] = molecular target: Epidermal growth factor receptor (Homo sapiens) (UniProt P00533); assay: Inhibition of human recombinant EGF receptor autophosphorylation expressed in A431 cells at 10 uM after 5 mins by immunoblotting analysis; type: cell-based; conditions: A-431; outline: as §1
# [5] = molecular target: Epidermal growth factor receptor (Homo sapiens) (UniProt P00533); assay: Inhibition of human recombinant EGF receptor dimerization expressed in A431 cells at 10 uM after 10 mins by immunoblotting analysis relative to control; type: cell-based; conditions: A-431
# Outline: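 Confluent A431 cells were solubilized in 20 mM HEPES pH 7.4 with 1% Triton X-100, 10% glycerol, 1 mM EGTA and 1 mM PMSF, and the extract was spun at 250,000×g. Supernatant at 2 µg/µL protein was pre-treated 60 min with 10 µM peptide, then given 0.21 µM human EGF for 10 min. Cross-linking was with 1 mM BS³ for 10 min, quenched with glycine. Dimer and monomer were resolved by SDS-PAGE and anti-EGFR immunoblot, with ECL quantification. Dimer without peptide was set to 1.0; mean ± SD of at least three experiments in duplicate.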
# [6] = molecular target: Epidermal growth factor receptor (Homo sapiens) (UniProt P00533); assay: Inhibition of human recombinant EGF receptor dimerization expressed in A431 cells at 10 uM after 10 mins by immunoblotting analysis relative to CYNPTTYQMC; type: cell-based; conditions: A-431
# Sequence of Epidermal growth factor receptor (Homo sapiens) (P00533 whole entry): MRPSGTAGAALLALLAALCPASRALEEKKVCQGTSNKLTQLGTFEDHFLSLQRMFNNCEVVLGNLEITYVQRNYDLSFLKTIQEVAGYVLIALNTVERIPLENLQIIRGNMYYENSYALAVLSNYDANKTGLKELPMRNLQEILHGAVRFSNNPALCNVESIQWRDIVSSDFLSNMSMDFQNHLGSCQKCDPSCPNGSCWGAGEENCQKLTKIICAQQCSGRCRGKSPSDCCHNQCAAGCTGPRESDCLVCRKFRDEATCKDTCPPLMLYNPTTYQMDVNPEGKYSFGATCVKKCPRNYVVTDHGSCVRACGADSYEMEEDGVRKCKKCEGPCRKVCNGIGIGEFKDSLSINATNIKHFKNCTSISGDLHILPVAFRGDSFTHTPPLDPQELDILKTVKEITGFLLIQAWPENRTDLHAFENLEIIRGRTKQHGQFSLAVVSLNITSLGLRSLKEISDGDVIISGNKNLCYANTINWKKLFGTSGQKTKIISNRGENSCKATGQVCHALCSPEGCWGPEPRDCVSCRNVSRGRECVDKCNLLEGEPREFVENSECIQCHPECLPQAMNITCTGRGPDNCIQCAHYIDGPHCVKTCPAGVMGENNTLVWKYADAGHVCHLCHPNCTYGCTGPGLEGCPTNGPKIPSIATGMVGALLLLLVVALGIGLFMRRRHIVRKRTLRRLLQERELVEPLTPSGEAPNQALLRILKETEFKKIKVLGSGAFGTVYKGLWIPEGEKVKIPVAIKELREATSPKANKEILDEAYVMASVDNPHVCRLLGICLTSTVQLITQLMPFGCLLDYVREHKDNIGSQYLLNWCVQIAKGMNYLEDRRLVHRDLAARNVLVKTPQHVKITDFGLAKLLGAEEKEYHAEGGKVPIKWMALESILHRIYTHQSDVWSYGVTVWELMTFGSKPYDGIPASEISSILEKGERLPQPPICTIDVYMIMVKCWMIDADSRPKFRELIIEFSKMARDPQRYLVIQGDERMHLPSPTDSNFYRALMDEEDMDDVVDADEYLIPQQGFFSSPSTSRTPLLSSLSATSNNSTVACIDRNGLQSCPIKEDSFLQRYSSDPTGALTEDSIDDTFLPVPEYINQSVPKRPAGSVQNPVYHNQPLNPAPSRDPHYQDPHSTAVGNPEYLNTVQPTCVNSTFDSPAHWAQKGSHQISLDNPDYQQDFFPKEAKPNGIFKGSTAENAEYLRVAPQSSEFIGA
molecule,measurement,setting,value
CSCC[C@H]1NC(=O)[C@H](N)CSSC[C@H](C(=O)O)NC(=O)[C@@H](Cc2ccc(O)cc2)NC(=O)[C@@H](CC(N)=O)NC(=O)[C@H]2CCCN2C(=O)[C@@H]([C@H](C)O)NC(=O)[C@@H]([C@H](C)O)NC(=O)[C@@H](Cc2ccc(O)cc2)NC(=O)[C@@H](CCC(N)=O)NC1=O,inhibition,[1],45%
same,residual activity,[2],68%
same,cell proliferation (% of vehicle) at 10 µM,[3],81%
same,inhibition,[4],70%
CSCC[C@@H]1NC(=O)[C@H](CCC(N)=O)NC(=O)[C@H](Cc2ccc(O)cc2)NC(=O)[C@H]([C@@H](C)O)NC(=O)[C@H]([C@@H](C)O)NC(=O)[C@@H]2CCCN2C(=O)[C@H](CC(N)=O)NC(=O)[C@H](Cc2ccc(O)cc2)NC(=O)[C@@H](N)CSSC[C@@H](C(=O)O)NC1=O,residual activity,[2],69%
same,cell proliferation (% of vehicle) at 10 µM,[3],84%
same,inhibition,[4],Active
"CSCC[C@@H]1NC(=O)[C@H](CCC(N)=O)NC(=O)[C@H](Cc2ccc(O)cc2)NC(=O)[C@H]([C@@H](C)O)NC(=O)[C@H]([C@@H](C)O)NC(=O)[C@@H]2CCCN2C(=O)[C@H](CC(N)=O)NC(=O)[C@H](C)NC(=O)[C@@H](N)CSSC[C@@H](C(=O)O)NC1=O (HELM PEPTIDE1{C.A.N.P.T.T.Y.Q.M.C}$PEPTIDE1,PEPTIDE1,1:R3-10:R3$$$V2.0)",inhibition,[5],inactive
"CSCC[C@@H]1NC(=O)[C@H](CCC(N)=O)NC(=O)[C@H](Cc2ccc(O)cc2)NC(=O)[C@H]([C@@H](C)O)NC(=O)[C@H]([C@@H](C)O)NC(=O)[C@@H]2CCCN2C(=O)[C@H](CC(N)=O)NC(=O)[C@H](Cc2ccc(O)cc2)NC(=O)[C@H](CC(C)C)NC(=O)[C@H](CCSC)NC(=O)[C@H](CC(C)C)NC(=O)[C@@H](N)CSSC[C@@H](C(=O)O)NC(=O)[C@H](CCC(=O)O)NC(=O)[C@@H]2CCCN2C(=O)[C@H](C(C)C)NC(=O)[C@H](CC(=O)O)NC1=O (HELM PEPTIDE1{C.L.M.L.Y.N.P.T.T.Y.Q.M.D.V.P.E.C}$PEPTIDE1,PEPTIDE1,1:R3-17:R3$$$V2.0)",inhibition,[5],Active
"CSCC[C@@H]1NC(=O)[C@H](CCC(N)=O)NC(=O)[C@H](Cc2ccc(O)cc2)NC(=O)[C@H]([C@@H](C)O)NC(=O)[C@H]([C@@H](C)O)NC(=O)[C@@H]2CCCN2C(=O)[C@H](CC(N)=O)NC(=O)[C@H](Cc2ccc(O)cc2)NC(=O)[C@H](CC(C)C)NC(=O)[C@H](CCSC)NC(=O)[C@@H](N)CSSC[C@@H](C(=O)O)NC(=O)[C@H](C(C)C)NC(=O)[C@H](CC(=O)O)NC1=O (HELM PEPTIDE1{C.M.L.Y.N.P.T.T.Y.Q.M.D.V.C}$PEPTIDE1,PEPTIDE1,1:R3-14:R3$$$V2.0)",inhibition,[5],Active
"CSCC[C@@H]1NC(=O)[C@H](CCC(N)=O)NC(=O)[C@H](Cc2ccc(O)cc2)NC(=O)[C@H]([C@@H](C)O)NC(=O)[C@H]([C@@H](C)O)NC(=O)[C@@H]2CCCN2C(=O)[C@H](CC(N)=O)NC(=O)[C@H](Cc2ccc(O)cc2)NC(=O)[C@H](CC(C)C)NC(=O)[C@H](CCSC)NC(=O)[C@H](CC(C)C)NC(=O)[C@@H]2CCCN2C(=O)[C@@H]2CCCN2C(=O)[C@@H](N)CSSC[C@@H](C(=O)O)NC(=O)CNC(=O)[C@H](CCC(=O)O)NC(=O)[C@@H]2CCCN2C(=O)[C@H](C(C)C)NC(=O)[C@H](CC(=O)O)NC1=O (HELM PEPTIDE1{C.P.P.L.M.L.Y.N.P.T.T.Y.Q.M.D.V.P.E.G.C}$PEPTIDE1,PEPTIDE1,1:R3-20:R3$$$V2.0)",inhibition,[5],Active
"CSCC[C@@H]1NC(=O)[C@H](CCC(N)=O)NC(=O)[C@H](Cc2ccc(O)cc2)NC(=O)[C@@H]2CSSC[C@H](NC(=O)[C@H](Cc3ccc(O)cc3)NC(=O)[C@@H](N)CSSC[C@@H](C(=O)O)NC1=O)C(=O)N1CCC[C@H]1C(=O)N[C@@H]([C@@H](C)O)C(=O)N2 (HELM PEPTIDE1{C.Y.C.P.T.C.Y.Q.M.C}$PEPTIDE1,PEPTIDE1,1:R3-10:R3|PEPTIDE1,PEPTIDE1,3:R3-6:R3$$$V2.0)",residual activity,[2],83%
same,inhibition,[6],65%
"C[C@@H](O)[C@@H]1NC(=O)[C@H]([C@@H](C)O)NC(=O)[C@@H]2CCCN2C(=O)[C@H](CC(N)=O)NC(=O)[C@H](Cc2ccc(O)cc2)NC(=O)[C@@H](N)CSSC[C@@H](C(=O)N[C@@H](CC(=O)O)C(=O)O)NC(=O)[C@H](CCC(N)=O)NC(=O)[C@H](Cc2ccc(O)cc2)NC1=O (HELM PEPTIDE1{C.Y.N.P.T.T.Y.Q.C.D}$PEPTIDE1,PEPTIDE1,1:R3-9:R3$$$V2.0)",inhibition,[5],inactive
"CSCC[C@@H]1NC(=O)[C@H](CCC(N)=O)NC(=O)[C@H](Cc2ccc(O)cc2)NC(=O)[C@H]([C@@H](C)O)NC(=O)[C@H]([C@@H](C)O)NC(=O)[C@@H]2CCCN2C(=O)[C@H](CC(N)=O)NC(=O)[C@H](Cc2ccc(O)cc2)NC(=O)[C@@H](N)CSSC[C@@H](C(=O)N[C@H](C(=O)N[C@@H](CC(N)=O)C(=O)N2CCC[C@H]2C(=O)N[C@@H](CCC(=O)O)C(=O)O)C(C)C)NC1=O (HELM PEPTIDE1{C.Y.N.P.T.T.Y.Q.M.C.V.N.P.E}$PEPTIDE1,PEPTIDE1,1:R3-10:R3$$$V2.0)",inhibition,[5],inactive
"CSCC[C@@H]1NC(=O)[C@H](CCC(N)=O)NC(=O)[C@H](Cc2ccc(O)cc2)NC(=O)[C@H]([C@@H](C)O)NC(=O)[C@H]([C@@H](C)O)NC(=O)[C@@H]2CCCN2C(=O)[C@H](CC(N)=O)NC(=O)[C@H](Cc2ccc(O)cc2)NC(=O)[C@@H](N)CSSC[C@@H](C(=O)N[C@H](C(=O)N[C@@H](CC(N)=O)C(=O)O)C(C)C)NC1=O (HELM PEPTIDE1{C.Y.N.P.T.T.Y.Q.M.C.V.N}$PEPTIDE1,PEPTIDE1,1:R3-10:R3$$$V2.0)",inhibition,[5],inactive
"CSCC[C@@H]1NC(=O)[C@H](CCC(N)=O)NC(=O)[C@H](Cc2ccc(O)cc2)NC(=O)[C@H]([C@@H](C)O)NC(=O)[C@H]([C@@H](C)O)NC(=O)[C@@H]2CCCN2C(=O)[C@H](CC(N)=O)NC(=O)[C@H](Cc2ccc(O)cc2)NC(=O)[C@@H](N)CSSC[C@@H](C(=O)N[C@H](C(=O)O)C(C)C)NC1=O (HELM PEPTIDE1{C.Y.N.P.T.T.Y.Q.M.C.V}$PEPTIDE1,PEPTIDE1,1:R3-10:R3$$$V2.0)",inhibition,[5],inactive
"CC(C)C[C@H](N)C(=O)N[C@H]1CSSC[C@@H](C(=O)N[C@@H](CC(=O)O)C(=O)O)NC(=O)[C@H](CCC(N)=O)NC(=O)[C@H](Cc2ccc(O)cc2)NC(=O)[C@H]([C@@H](C)O)NC(=O)[C@H]([C@@H](C)O)NC(=O)[C@@H]2CCCN2C(=O)[C@H](CC(N)=O)NC1=O (HELM PEPTIDE1{L.C.N.P.T.T.Y.Q.C.D}$PEPTIDE1,PEPTIDE1,2:R3-9:R3$$$V2.0)",inhibition,[5],inactive
"CSCC[C@@H]1NC(=O)[C@H](CCC(N)=O)NC(=O)[C@H](Cc2ccc(O)cc2)NC(=O)[C@H]([C@@H](C)O)NC(=O)[C@H]([C@@H](C)O)NC(=O)[C@@H]2CCCN2C(=O)[C@H](CC(N)=O)NC(=O)[C@H](Cc2ccc(O)cc2)NC(=O)[C@@H](NC(=O)[C@H](CCSC)NC(=O)[C@@H](N)CC(C)C)CSSC[C@@H](C(=O)O)NC1=O (HELM PEPTIDE1{L.M.C.Y.N.P.T.T.Y.Q.M.C}$PEPTIDE1,PEPTIDE1,3:R3-12:R3$$$V2.0)",inhibition,[5],Active
"CSCC[C@H](NC(=O)[C@H](CCC(N)=O)NC(=O)[C@H](Cc1ccc(O)cc1)NC(=O)[C@@H]1CSSC[C@H](NC(=O)[C@H](Cc2ccc(O)cc2)NC(=O)[C@@H](N)CC(C)C)C(=O)N2CCC[C@H]2C(=O)N[C@@H]([C@@H](C)O)C(=O)N1)C(=O)N[C@@H](CC(=O)O)C(=O)O (HELM PEPTIDE1{L.Y.C.P.T.C.Y.Q.M.D}$PEPTIDE1,PEPTIDE1,3:R3-6:R3$$$V2.0)",residual activity,[2],90%
same,inhibition,[6],32%
"CSCC[C@@H]1NC(=O)[C@H](CCC(N)=O)NC(=O)[C@H](Cc2ccc(O)cc2)NC(=O)[C@H]([C@@H](C)O)NC(=O)[C@H]([C@@H](C)O)NC(=O)[C@@H]2CCCN2C(=O)[C@H](CC(N)=O)NC(=O)[C@H](Cc2ccc(O)cc2)NC(=O)[C@@H](NC(=O)[C@@H](N)CCSC)CSSC[C@@H](C(=O)O)NC1=O (HELM PEPTIDE1{M.C.Y.N.P.T.T.Y.Q.M.C}$PEPTIDE1,PEPTIDE1,2:R3-11:R3$$$V2.0)",residual activity,[2],64%
"CSCC[C@@H]1NC(=O)[C@H](CCC(N)=O)NC(=O)[C@H](Cc2ccc(O)cc2)NC(=O)[C@H]([C@@H](C)O)NC(=O)[C@H]([C@@H](C)O)NC(=O)[C@@H]2CCCN2C(=O)[C@H](CC(N)=O)NC(=O)[C@H](Cc2ccc(O)cc2)NC(=O)[C@@H](NC(=O)[C@H](CCSC)NC(=O)[C@H](CC(C)C)NC(=O)[C@@H]2CCCN2)CSSC[C@@H](C(=O)O)NC1=O (HELM PEPTIDE1{P.L.M.C.Y.N.P.T.T.Y.Q.M.C}$PEPTIDE1,PEPTIDE1,4:R3-13:R3$$$V2.0)",inhibition,[5],Active
H-LVYNKLTFQLEPNPHTK-OH,cell proliferation (% of vehicle) at 10 µM,[3],95%
